Measured values taken from ChEMBL document CHEMBL4393661, “PRODRUGS FOR NITROREDUCTASE BASED CANCER THERAPY- 2: Novel amide/Ntr combinations targeting PC3 cancer cells” (Eur J Med Chem, 2019).

Legend:
[1] = Cytotoxicity against human HUVEC cells assessed as cell viability at 9 to 150 uM measured after 48 hrs by MTT assay relative to control; assay type: cell-based; conditions: read-out: Activity
Outline: (§1)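 Hep3B and HUVEC cells were grown in high-glucose medium with 10% heat-inactivated FBS and 2 mM glutamine at 37 °C in 5% CO2. Cells were seeded at 5x10^4 per well and left 24 h to attach. They were then exposed for 48 h to 150, 75, 39, 19 and 9 µM, with 1% DMSO as vehicle control. Viability was read by MTT at 550 nm as (OD sample/OD control)×100.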

[2] = molecular target: T1, Putative nitroreductase (Staphylococcus saprophyticus subsp. saprophyticus (strain ATCC 15305 / DSM20229 / NCIMB 8711 / NCTC 7292 / S-41), UniProt Q4A0P1); assay: Substrate activity at Staphylococcus saprophyticus nitroreductase expressed in Escherichia coli assessed as retention time […] at 111 uM by HPLC analysis (0 to 5 mins at 20 % ACN, 15 to 22 min at 80% ACN, 27-32 AT 20% ACN); assay type: ADME
T1 sequence (Q4A0P1 whole entry): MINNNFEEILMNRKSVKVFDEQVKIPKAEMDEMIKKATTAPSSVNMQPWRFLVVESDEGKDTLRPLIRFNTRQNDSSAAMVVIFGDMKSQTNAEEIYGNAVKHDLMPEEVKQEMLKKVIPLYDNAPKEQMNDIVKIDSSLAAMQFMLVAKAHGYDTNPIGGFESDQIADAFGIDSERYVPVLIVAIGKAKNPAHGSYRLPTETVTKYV

[3] = Cytotoxicity against human Hep3B cells assessed as cell viability at 9 to 150 uM measured after 48 hrs by MTT assay relative to control; assay type: cell-based, Hep 3B2; conditions: read-out: Activity; outline: as §1
[4] = molecular target: T1, Putative nitroreductase; assay: Substrate activity at Staphylococcus saprophyticus nitroreductase expressed in Escherichia coli assessed as retention time in the presence of NADPH at 111 uM by HPLC analysis (0 to 5 mins at 20% ACN, 25 to 35 min at 80% ACN, 40 to 45 min at 20% ACN); assay type: ADME
[5] = molecular target: T2, Staphylococcus saprophyticus nitroreductase (Staphylococcus saprophyticus subsp. saprophyticus (strain ATCC 15305 / DSM20229 / NCIMB 8711 / NCTC 7292 / S-41), UniProt Q4A0P1); assay: Substrate activity at Staphylococcus saprophyticus nitroreductase expressed in Escherichia coli assessed as half life in the presence of NADPH at 111 uM by HPLC analysis (0 to 5 mins at 20% ACN, 25 to 35 min at 80% ACN, 40 to 45 min at 20% ACN); assay type: ADME
T2 sequence (Q4A0P1 whole entry): T1 sequence (Q4A0P1 whole entry)

[6] = system: Hep 3B2; assay: Cytotoxicity against human Hep3B cells assessed as reduction in cell viability measured after 48 hrs by MTT assay; assay type: cell-based; outline: as §1
[7] = Cytotoxicity against human PC3 cells assessed as cell viability at 9 to 150 uM measured after 48 hrs by MTT assay relative to control; assay type: cell-based, PC-3; conditions: read-out: Activity
Outline: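 They were treated for 48 h at 9, 18, 39, 78 and 150 µM, with 1% DMSO as vehicle control. Viability was read by MTT at 550 nm.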

[8] = molecular target: T1, Putative nitroreductase; assay: Substrate activity at Staphylococcus saprophyticus nitroreductase expressed in Escherichia coli assessed as retention time […] at 100 uM by HPLC analysis (0 to 5 mins at 20 % ACN, 15 to 22 min at 80% ACN, 27-32 AT 20% ACN); assay type: ADME
[9] = system: PC-3; assay: Cytotoxicity in human PC3 cells assessed as reduction in cell viability at 180 nM measured after 48 hrs by SRB assay; assay type: cell-based; conditions: pc-3, 48 h, 0.18 µM
Outline: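 They were exposed for 48 h to prodrug alone at 180 nM final, without enzyme or NADH, with 25 mM Tris-HCl as vehicle control. Cells were fixed with 12.5% TCA for 1 h at 4 °C, stained with 0.4% SRB and read at 492 nm as % cell survival, in triplicate.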

[10] = Solubility of the compound in 15% DMSO; assay type: physicochemical
[11] = system: PC-3; assay: Cytotoxicity against human PC3 cells assessed as reduction in cell viability measured after 48 hrs in presence of Staphylococcus saprophyticus nitroreductase and NADH by SRB assay; assay type: cell-based; conditions: PC-3, 48 h
Outline: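 Prodrug at 180, 18 or 1.8 nM was premixed with Ssap-NtrB (31 µg/mL final) and NADH (600 µM final; 900 µM for CB1954) in 25 mM Tris-HCl pH 7.5, then added for 48 h under aerobic conditions. Cells were fixed with 12.5% TCA, stained with SRB and read at 492 nm, in triplicate.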

[12] = molecular target: T1, Putative nitroreductase; assay: Substrate activity at Staphylococcus saprophyticus nitroreductase expressed in Escherichia coli assessed as retention time in the presence of NADPH at 100 uM by HPLC analysis (0 to 5 mins at 20% ACN, 25 to 35 min at 80% ACN, 40 to 45 min at 20% ACN); assay type: ADME
[13] = molecular target: T2, Staphylococcus saprophyticus nitroreductase; assay: Substrate activity at Staphylococcus saprophyticus nitroreductase expressed in Escherichia coli assessed as half life […] at 100 uM by HPLC analysis (0 to 5 mins at 20% ACN, 25 to 35 min at 80% ACN, 40 to 45 min at 20% ACN); assay type: ADME
[14] = molecular target: T2, Staphylococcus saprophyticus nitroreductase; assay: Substrate activity at Staphylococcus saprophyticus nitroreductase expressed in Escherichia coli assessed as half life […] at 100 uM by HPLC analysis (0 to 5 mins at 20 % ACN, 15 to 22 min at 80% ACN, 27-32 AT 20% ACN); assay type: ADME
[15] = molecular target: T3, Oxygen-insensitive NAD(P)H nitroreductase (Escherichia coli K-12, UniProt P38489); assay: Substrate activity at Escherichia coli nitroreductase nfsB assessed as ratio of Kcat/Km up to 80 mM using NADH as cofactor relative to CB1954/NfsB; assay type: ADME
T3 sequence (P38489 whole entry): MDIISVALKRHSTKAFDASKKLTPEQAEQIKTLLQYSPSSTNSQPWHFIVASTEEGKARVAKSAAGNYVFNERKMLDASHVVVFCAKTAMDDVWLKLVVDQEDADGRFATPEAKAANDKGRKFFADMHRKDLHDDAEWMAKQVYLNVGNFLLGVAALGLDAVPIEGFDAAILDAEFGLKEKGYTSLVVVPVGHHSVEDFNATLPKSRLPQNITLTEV

[16] = molecular target: T2, Staphylococcus saprophyticus nitroreductase; assay: Substrate activity at Staphylococcus saprophyticus nitroreductase expressed in Escherichia coli assessed as half life […] at 150 uM by HPLC analysis (0 to 5 mins at 20 % ACN, 15 to 22 min at 80% ACN, 27-32 AT 20% ACN); assay type: ADME
[17] = molecular target: T1, Putative nitroreductase; assay: Substrate activity at Staphylococcus saprophyticus nitroreductase expressed in Escherichia coli assessed as retention time […] at 150 uM by HPLC analysis (0 to 5 mins at 20 % ACN, 15 to 22 min at 80% ACN, 27-32 AT 20% ACN); assay type: ADME
[18] = molecular target: T1, Putative nitroreductase; assay: Prodrug conversion assessed Staphylococcus saprophyticus nitroreductase expressed in Escherichia coli-mediated PP (4-(hydroxyamino)phenyl)(piperidin-1-yl)methanone metabolite formation by measuring retention time of metabolite at 100 uM incubated for 15 mins by HPLC analysis; assay type: ADME; conditions: 0.25 h
Outline: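 Recombinant Ssap-NtrB, Ni-column purified, was used at 2.5 µg/mL. Substrate at 100 µM was reacted with 200 µM NADH in 25 mM Tris/Cl pH 7.5 with 10% DMSO at 25 °C for 15 min. The reaction was stopped 1:1 with cold acetonitrile and run on C18 RP-HPLC at 1 mL/min with a 20–80% ACN gradient. Peaks were detected at 254 and 340 nm.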

SMILES	viability at 48 h, up to 150 µM [1] [%]	Retention_time [2] [min]	viability at 48 h, up to 150 µM [3] [%]	Retention_time [4] [min]	half-life [5] [h]	IC50 [6] [nM]	viability at 48 h, up to 150 µM [7] [%]	Retention_time [8] [min]	Activity [9]	solubility [10]	IC50 [11] [nM]	Retention_time [12] [min]	half-life at 100 µM [13] [h]	half-life [14] [h]	fold change (FC) [15]	half-life [16] [min]	Retention_time [17] [min]	Retention time [12] [min]	Retention time [8] [min]	Retention time [18] [min]
CCCCN(CCCC)c1c([N+](=O)[O-])cc(C(=O)Nc2ccc([N+](=O)[O-])cc2)cc1[N+](=O)[O-]	< 50	26.5	< 50	31.96	< 1.56	30900	< 50													
O=C(NCCCCNC(=O)c1ccc([N+](=O)[O-])cc1)c1ccc([N+](=O)[O-])cc1	> 80		> 80				> 80	19.02	Non-Toxic	Soluble	36.8									
CCCCN(CCCC)c1c([N+](=O)[O-])cc(C(=O)Nc2ccc(Cl)cc2)cc1[N+](=O)[O-]	< 50	20.12	< 50	34.2	< 2.4	11600	< 50													
O=C(NCCNC(=O)c1ccc([N+](=O)[O-])cc1)c1ccc([N+](=O)[O-])cc1	> 80		51 to 80				> 80	18.65	Non-Toxic	Soluble	31.1	17.86	< 2.54	< 1.2						
CN(C)c1c([N+](=O)[O-])cc(C(=O)Nc2ccc(Cl)cc2)cc1[N+](=O)[O-]	51 to 80	19.22	< 50	25.86	< 3.15	120000	< 50													
CS(=O)(=O)OCCN(CCBr)c1c(C(=O)NCCO)cc([N+](=O)[O-])cc1[N+](=O)[O-]															2.32					
CC(=O)Nc1cc([N+](=O)[O-])cc([N+](=O)[O-])c1	> 80		> 80				> 80		Non-Toxic		10700					< 6	14.4			
O=C(NC1CCCCC1NC(=O)c1ccc([N+](=O)[O-])cc1)c1ccc([N+](=O)[O-])cc1 (stereo unspecified)	> 80		> 80				> 80	20.91	Non-Toxic	Soluble	15.5	20.85	< 1.8	< 0.52						
CCN(C(C)=O)c1cc([N+](=O)[O-])ccc1Br	> 80		> 80				> 80	15.18	Non-Toxic		12600			< 0.1						
O=C(Nc1ccccc1NC(=O)c1ccc([N+](=O)[O-])cc1)c1ccc([N+](=O)[O-])cc1	> 80		> 80				> 80	21.38	Non-Toxic	Soluble	14.3	22.08	< 3.2							
O=C(NC1CCCC(NC(=O)c2ccc([N+](=O)[O-])cc2)C1)c1ccc([N+](=O)[O-])cc1 (stereo unspecified)	> 80		> 80				51 to 80		Non-Toxic	Soluble	30.5		< 0.26	< 2				19.4 to 20.1	19.4 to 20.6	
O=C(Nc1ccc(NC(=O)c2ccc([N+](=O)[O-])cc2)cc1)c1ccc([N+](=O)[O-])cc1	> 80		51 to 80				> 80	16.61		Soluble										
CC(=O)Nc1cc([N+](=O)[O-])ccc1Br	> 80		> 80				> 80	13.88	Non-Toxic		10200			< 0.2						
O=C(c1ccc([N+](=O)[O-])cc1)N1CCOCC1	> 80		> 80				> 80	15.17	Non-Toxic	Soluble	1.81			< 0.25						16
O=C(c1ccc([N+](=O)[O-])cc1)N1CCN(C(=O)c2ccc([N+](=O)[O-])cc2)CC1	> 80		> 80				51 to 80	17.28	Non-Toxic	Soluble	18	17.6	< 1.42							
O=C(Nc1cccc(NC(=O)c2ccc([N+](=O)[O-])cc2)c1)c1ccc([N+](=O)[O-])cc1	> 80		> 80				> 80	21.88	Non-Toxic	Soluble	33.4	21.98								
NC(=O)c1cc(N2CC2)c([N+](=O)[O-])cc1[N+](=O)[O-] [TRETAZICAR]									Non-Toxic											
